{
  "source": "ChEMBL document CHEMBL1134284",
  "about": "“The biological effects of structural variation at the meta position of the aromatic rings and at the end of the alkenyl chain in the alkenyldiarylmethane series of non-nucleoside reverse transcriptase inhibitors” (J Med Chem, 2001)",
  "key": {"[1]": {"assay": "Antiviral activity against Ba-L monocyte tropic isolate strain in monocyte", "assay_type": "functional", "settings": "Homo sapiens", "how_it_was_run": "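Monocytes isolated from hepatitis- and HIV-seronegative donors by Ficoll-Hypaque gradient, cultured 6 days into macrophages, then infected with Ba-L. Medium RPMI 1640 with 10% FBS, 2 mM glutamine, penicillin/streptomycin. Replication read as p24 antigen by ELISA 6 days postinfection. […] Run in triplicate, with AZT as positive control.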"}, "CCRF-CEM [2]": {"system": "CCRF-CEM", "assay": "Antiviral activity against site directed 4X AZT resistant isolate HIV-1 L100I in CEM cells", "assay_type": "functional, cell-based, Homo sapiens", "how_it_was_run": "(§1)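 CEM-SS cells infected with low-cytopathicity site-directed RT-mutant NL4-3 clones (A98G, L74V, 4XAZT = D67N/K70R/T215Y/K219Q, 4XAZT/L100I). Replication was quantified by p24 ELISA rather than cytoprotection. […] Triplicate, variation of mean about 10%.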"}, "CCRF-CEM [3]": {"system": "CCRF-CEM", "assay": "Antiviral activity against site directed 4X AZT resistant isolate HIV-1 in CEM cells", "assay_type": "functional, cell-based, Homo sapiens", "settings": "Homo sapiens, CCRF-CEM"}, "CCRF-CEM [4]": {"system": "CCRF-CEM", "assay": "Antiviral activity against site directed resistant isolate HIV-1 K101E in CEM cells", "assay_type": "functional, cell-based, Homo sapiens"}, "CCRF-CEM [5]": {"system": "CCRF-CEM", "assay": "Antiviral activity against site directed resistant isolate HIV-1 K103N in CEM cells", "assay_type": "functional, cell-based, Homo sapiens", "how_it_was_run": "(§2)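 CEM-SS cells in RPMI 1640 with 10% heat-inactivated FBS were infected with NL4-3 molecular clones carrying site-directed RT mutations. Cytoprotection from virus-induced syncytial killing was read by MTS/phenazine ethosulfate reduction (A490) 6 days after infection. […] Triplicate, variation of mean about 10%.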"}, "CCRF-CEM [6]": {"system": "CCRF-CEM", "assay": "Antiviral activity against site directed resistant isolate HIV-1 L100I in CEM cells", "assay_type": "functional, cell-based, Homo sapiens", "how_it_was_run": "as §2"}, "CCRF-CEM [7]": {"system": "CCRF-CEM", "assay": "Antiviral activity against site directed resistant isolate HIV-1 L74V in CEM cells", "assay_type": "functional, cell-based, Homo sapiens", "how_it_was_run": "as §1"}, "CCRF-CEM [8]": {"system": "CCRF-CEM", "assay": "Antiviral activity against site directed resistant isolate HIV-1 V106A in CEM cells", "assay_type": "functional, cell-based, Homo sapiens", "how_it_was_run": "as §2"}, "CCRF-CEM [9]": {"system": "CCRF-CEM", "assay": "Antiviral activity against site directed resistant isolate HIV-1 Y181C in CEM cells", "assay_type": "functional, cell-based, Homo sapiens", "how_it_was_run": "as §2"}, "CCRF-CEM [10]": {"system": "CCRF-CEM", "assay": "Antiviral activity against site directed resistant isolate HIV-1 Y188C in CEM cells", "assay_type": "functional, cell-based, Homo sapiens", "how_it_was_run": "as §2"}, "CCRF-CEM [11]": {"system": "CCRF-CEM", "assay": "Antiviral activity against site directed resistant isolates in HIV-1 A98G CEM cells", "assay_type": "functional, cell-based, Homo sapiens", "how_it_was_run": "as §1"}, "CCRF-CEM [12]": {"system": "CCRF-CEM", "assay": "Antiviral activity against site directed wild-type enzyme isolate HIV-1 NL4-3WT in CEM cells", "assay_type": "functional, cell-based", "settings": "Homo sapiens", "how_it_was_run": "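Wild-type NL4-3 in CEM-SS cells, measured both by MTS cytoprotection 6 days after infection and by p24 ELISA. The IC50 is the mean of the two methods' values.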"}, "[13]": {"system": "Human immunodeficiency virus type 1 (RF/HAT ISOLATE)", "assay": "Inhibitory concentration for cytopathicity of HIV-1RF in CEM-SS cells", "assay_type": "functional, organism-based", "settings": "Human immunodeficiency virus 1, RF", "how_it_was_run": "(§3)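 CEM-SS cells kept in RPMI 1640 with 10% heat-inactivated FBS, 2 mM glutamine, penicillin/streptomycin. Microtiter assay with cytopathic HIV-1 RF, or mock infection for toxicity. Viability read by MTS/phenazine ethosulfate reduction (absorbance 490 nm) 6 days after infection. […] Triplicate.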"}, "CEM-SS": {"system": "CEM-SS", "assay": "Concentration required for cytotoxicity against mock infected CEM-SS cells", "assay_type": "functional", "settings": "Homo sapiens", "how_it_was_run": "as §3"}, "[14]": {"assay": "Antiviral activity against ROJO virus strain in PBLs (peripheral blood lymphocytes)", "assay_type": "functional, cell-based", "settings": "Homo sapiens", "how_it_was_run": "(§4)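 PBMCs isolated from hepatitis- and HIV-seronegative donors by Ficoll-Hypaque gradient and stimulated 3 days with phytohemagglutinin/IL-2. Infected with pediatric low-passage clinical isolates or NIAID subtype isolates, in RPMI 1640 with 10% FBS, 2 mM glutamine, penicillin/streptomycin. Replication read as supernatant reverse transcriptase activity. […] Run in triplicate, with AZT as positive control.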"}, "[15]": {"assay": "Antiviral activity against SLKA virus strain in PBLs (peripheral blood lymphocytes)", "assay_type": "functional, cell-based", "settings": "Homo sapiens", "how_it_was_run": "as §4"}, "[16]": {"assay": "Antiviral activity against TEKI virus strain in PBLs (peripheral blood lymphocytes)", "assay_type": "functional, cell-based", "settings": "Homo sapiens", "how_it_was_run": "as §4"}, "[17]": {"assay": "Antiviral activity against multi drug resistant MDR 769 strain in PBLs (peripheral blood lymphocytes)", "assay_type": "functional, cell-based", "settings": "Homo sapiens", "how_it_was_run": "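PBMC from hepatitis- and HIV-seronegative donors isolated by Ficoll-Hypaque gradient and stimulated 3 days with phytohemagglutinin/IL-2 before infection. Medium RPMI 1640 with 10% FBS, 2 mM glutamine, penicillin/streptomycin. Replication read as supernatant reverse transcriptase activity. […] Run in triplicate, SD within triplicate under 10%; AZT positive control.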"}, "[18]": {"assay": "Antiviral activity against subtype isolate A strain in PBLs (peripheral blood lymphocytes)", "assay_type": "functional, cell-based", "settings": "Homo sapiens", "how_it_was_run": "as §4"}, "[19]": {"assay": "Antiviral activity against subtype isolate B strain in PBLs (peripheral blood lymphocytes)", "assay_type": "functional, cell-based, Homo sapiens", "settings": "Homo sapiens", "how_it_was_run": "as §4"}, "[20]": {"assay": "Antiviral activity against subtype isolate C strain in PBLs (peripheral blood lymphocytes)", "assay_type": "functional, cell-based", "settings": "Homo sapiens", "how_it_was_run": "as §4"}, "[21]": {"assay": "Antiviral activity against subtype isolate D strain in PBLs (peripheral blood lymphocytes)", "assay_type": "functional, cell-based", "settings": "Homo sapiens", "how_it_was_run": "as §4"}, "[22]": {"assay": "Antiviral activity against subtype isolate E strain in PBLs (peripheral blood lymphocytes)", "assay_type": "functional, cell-based", "settings": "Homo sapiens"}, "[23]": {"assay": "Antiviral activity against subtype isolate F strain in PBLs (peripheral blood lymphocytes)", "assay_type": "functional, cell-based, Homo sapiens", "settings": "Homo sapiens", "how_it_was_run": "as §4"}, "[24]": {"assay": "Antiviral activity against subtype isolate G strain in PBLs (peripheral blood lymphocytes)", "assay_type": "functional, cell-based", "settings": "Homo sapiens", "how_it_was_run": "as §4"}, "[25]": {"assay": "Antiviral activity against subtype isolate O strain in PBLs (peripheral blood lymphocytes)", "assay_type": "functional, cell-based, Homo sapiens", "settings": "Homo sapiens", "how_it_was_run": "as §4"}, "[26]": {"target": "Human immunodeficiency virus type 1 reverse transcriptase (Human immunodeficiency virus 1, UniProt Q72547)", "assay": "Inhibitory activity against HIV-1 Reverse Transcriptase with rCdG as the template primer", "how_it_was_run": "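Cell-free assay with purified recombinant HIV-1 RT (p66/p51 dimer). Activity measured as [32P]GTP incorporation into the poly(rC)/oligo(dG) homopolymer template/primer. IC50 is reported as inhibition of enzyme activity.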"}, "[27]": {"assay": "Ratio of CC50/EC50 was determined", "settings": "read-out: TI", "how_it_was_run": "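HIV-1 RF–infected CEM-SS cells (RPMI 1640, 10% heat-inactivated FBS, 2 mM glutamine, penicillin/streptomycin), plus mock-infected CEM-SS in parallel. Cell killing and viability were read by MTS/phenazine ethosulfate reduction at 490 nm 6 days after infection. […] Index = CC50 ÷ EC50. Triplicate tests.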"}, "CCRF-CEM [28]": {"system": "CCRF-CEM", "assay": "Antiviral activity against site directed resistant isolate HIV-1 V179D in CEM cells", "assay_type": "functional, cell-based, Homo sapiens", "how_it_was_run": "as §2"}},
  "note": "pEC50, pIC50: −log10 of the molar value.",
  "data": [
    {"compound": "CCOC(=O)CCCC=C(c1cc(Br)c(OC)c(C(=O)OC)c1)c1cc(Br)c(OC)c(C(=O)OC)c1", "values": [
      {"measurement": "pIC50", "setting": "[1]", "value": 5.36},
      {"measurement": "pIC50", "setting": "CCRF-CEM [2]", "value": 6.43},
      {"measurement": "pIC50", "setting": "CCRF-CEM [3]", "value": 7.15},
      {"measurement": "pIC50", "setting": "CCRF-CEM [4]", "value": 6.02},
      {"measurement": "pIC50", "setting": "CCRF-CEM [5]", "value": 6.34},
      {"measurement": "pIC50", "setting": "CCRF-CEM [6]", "value": 7.82},
      {"measurement": "pIC50", "setting": "CCRF-CEM [7]", "value": 6.45},
      {"measurement": "pIC50", "setting": "CCRF-CEM [8]", "value": 5.15},
      {"measurement": "pIC50", "setting": "CCRF-CEM [9]", "value": 5.36},
      {"measurement": "pIC50", "setting": "CCRF-CEM [10]", "value": 5.74},
      {"measurement": "pIC50", "setting": "CCRF-CEM [11]", "value": 7.82},
      {"measurement": "pIC50", "setting": "CCRF-CEM [12]", "value": 6.36},
      {"measurement": "pEC50", "setting": "[13]", "value": 8.15},
      {"measurement": "CC50", "setting": "CEM-SS", "value": 16.5, "unit": "µM"},
      {"measurement": "pIC50", "setting": "[14]", "value": 6.70},
      {"measurement": "pIC50", "setting": "[15]", "value": 5.96},
      {"measurement": "pIC50", "setting": "[16]", "value": 6.00},
      {"measurement": "pIC50", "setting": "[17]", "value": 5.20},
      {"measurement": "pIC50", "setting": "[18]", "value": 6.70},
      {"measurement": "pIC50", "setting": "[19]", "value": 5.31},
      {"measurement": "pIC50", "setting": "[20]", "value": 6.82},
      {"measurement": "pIC50", "setting": "[21]", "value": 7.52},
      {"measurement": "pIC50", "setting": "[22]", "value": 7.00},
      {"measurement": "pIC50", "setting": "[23]", "value": 6.12},
      {"measurement": "pIC50", "setting": "[24]", "value": 6.40},
      {"measurement": "pIC50", "setting": "[25]", "value": 4.68},
      {"measurement": "pIC50", "setting": "[26]", "value": 6.44},
      {"measurement": "selectivity ratio", "setting": "[27]", "value": 2360},
      {"measurement": "pIC50", "setting": "CCRF-CEM [28]", "value": 5.60}
    ]}
  ]
}
